Data from the array DNA melting data of Ke et al. (doi:10.1101/2024.01.08.574731).

Legend:
[1] = folding enthalpy; higher = less favourable; fluorescence melt of hairpins on a sequencing array, two-state fit; conditions: sodium 0.088 M
Outline: (§1)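 Bootstrapped two-state fits yielded melting temperature and folding enthalpy for library hairpins. Cy3 fluorescence, with annealed Cy3 and quencher oligos, was imaged on a sequenced MiSeq flow cell in 50 mM Na-HEPES pH 8.0, 25 mM NaCl in 2.5 °C steps up to 60 °C, and normalised to pre-quench Cy3 and to control constructs. Four replicates were combined by inverse variance, and fitted temperatures were raised by 9.35 °C to match UV melts.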

[2] = melting temperature; fluorescence melt of hairpins on a sequencing array, two-state fit, raised by 9.35 °C to match UV melts; conditions: sodium 0.088 M
Outline: as §1

Row | Sequence | folding enthalpy [1] [kcal/mol] | Tm [2] [°C]
1 | GGTGAAGGAAACTTCACC (((((((....))))))) | -42.6 | 63
2 | GGTGAATCGAAAGATACC (((..(((....)))))) | -16.8 | 29.8
3 | GGTGACCCGAAAGGGACC (((..(((....)))))) | -14.5 | 38.1
4 | GGTGACCGAAAGGTGACC (((.(((....))).))) | -42.5 | 54.4
5 | GGTGACGAAAGTCAACC ((((((....))).))) | -19.6 | 56.1
6 | GGTGACGAAAGTCGTACC ((((((....)))..))) | -15.6 | 46.2
7 | GGTGACGAAAGTCTCACC ((((((....)))..))) | -15.1 | 40.9
8 | GGTGACGAAAGTCTTACC ((((((....)))..))) | -15 | 35.8
9 | GGTGACGGAAACGCCACC ((((.((....)).)))) | -48 | 54.3
10 | GGTGACGGAAACGTTACC (((.(((....))).))) | -38.5 | 53
11 | GGTGAGGGAAACCTCATC (.(((((....))))).) | -25.1 | 48.5
12 | GGTGAGGGAAACCTCGCC ((.((((....)))).)) | -36.5 | 58.1
13 | GGTGATGCGAAAGCAACC (((..(((....)))))) | -13.7 | 36.9
14 | GGTGATGGAAACATTGCC ((..(((....)))..)) | -32.5 | 38.3
15 | GGTGCAGGAAACCGCACC (((((.(....).))))) | -45.1 | 57
16 | GGTGCAGGAAACTGCGTC (..((((....))))..) | -10.3 | 35.6
17 | GGTGCCCGAAAGGGAACC (((.(((....))).))) | -35.8 | 65.1
18 | GGTGCCGAAAGGCCACC ((((((....))).))) | -18.2 | 60.4
19 | GGTGCCGAAAGGCCGACC ((((((....)))..))) | -14.1 | 41.9
20 | GGTGCCGAAAGGCGACC ((((((....))).))) | -16.8 | 61
21 | GGTGCCGAAAGGCTGACC ((((((....)))..))) | -13.9 | 46.8
22 | GGTGCCGGAAACGACACC ((((.((....)).)))) | -44.9 | 54.6
23 | GGTGCCGGAAACGGCGTC (..((((....))))..) | -9.71 | 42.2

Row | Sequence | folding enthalpy [1] [kcal/mol] | Tm [2] [°C]
24 | GGTGCGGGAAACCACACC ((((.((....)).)))) | -54.3 | 51.1
25 | GGTGCGGGAAACTGCACC (((((.(....).))))) | -40.6 | 63.1
26 | GGTGCTCGAAAGAGAACC (((.(((....))).))) | -48.3 | 54.1
27 | GGTGCTCGAAAGAGACC (((.(((....)))))) | -19.4 | 46.5
28 | GGTGCTGGAAACAGTGCC ((..(((....)))..)) | -37.8 | 50.1
29 | GGTGCTGGAAACGGCACC (((((.(....).))))) | -45.8 | 62.9
30 | GGTGCTGGAAACGGCATC (.(((.(....).))).) | -25.4 | 44.2
31 | GGTGGAGCGAAAGCTACC (((..(((....)))))) | -13.7 | 44.1
32 | GGTGGAGGAAACTCCGCC ((.((((....)))).)) | -46 | 57.8
33 | GGTGGCGAAAGCCCACC ((((((....))).))) | -17.5 | 61.7
34 | GGTGGCGAAAGCCGACC ((((((....))).))) | -17.6 | 59.6
35 | GGTGGCGAAAGCCGTACC ((((((....)))..))) | -13.3 | 44.7
36 | GGTGGCGAAAGCCTCACC ((((((....)))..))) | -12.7 | 45.2
37 | GGTGGCGAAAGCCTTACC ((((((....)))..))) | -14 | 40.2
38 | GGTGGCGGAAACGCTACC (((.(((....))).))) | -39.8 | 59.9
39 | GGTGGGAAACCACC (((((....))))) | -24.4 | 62.4
40 | GGTGGGCGAAAGCCGACC (((.(((....))).))) | -19.6 | 61.9
41 | GGTGGTCCGAAAGGAACC (((..(((....)))))) | -14.1 | 48.9
42 | GGTGGTCGAAAGACAACC (((.(((....))).))) | -39.2 | 55.6
43 | GGTGGTGAAAACCACC ((((((....)))))) | -32.5 | 68.2
44 | GGTGGTGGAAACGCCACC (((((.(....).))))) | -35.4 | 63.5
45 | GGTGGTGGAAACGCCATC (.(((.(....).))).) | -22.8 | 46.6
46 | GGTGTAGGAAACTACACC (((((((....))))))) | -44.8 | 60.4

Row | Sequence | folding enthalpy [1] [kcal/mol] | Tm [2] [°C]
47 | GGTGTAGGAAACTACGTC (..((((....))))..) | -9.53 | 29.8
48 | GGTGTCCGAAAGGAGACC (((.(((....))).))) | -42.9 | 58.3
49 | GGTGTCCGAAAGGATACC (((.(((....))).))) | -41.5 | 59.9
50 | GGTGTCGAAAGACAACC ((((((....))).))) | -26.1 | 55.7
51 | GGTGTCGAAAGACCACC ((((((....))).))) | -27.6 | 49.7
52 | GGTGTCGAAAGACCGACC ((((((....)))..))) | -14.9 | 39.1
53 | GGTGTCGAAAGACTAACC ((((((....)))..))) | -20.9 | 40.4
54 | GGTGTCGAAAGACTTACC ((((((....)))..))) | -17.7 | 37.4
55 | GGTGTCGCGAAAGCGACC (((..(((....)))))) | -7.75 | 54
56 | GGTGTCGGAAACGATACC (((.(((....))).))) | -52 | 54.4
57 | GGTGTCTCGAAAGAGACC (((..(((....)))))) | -12.3 | 49.4
58 | GGTGTGACGAAAGTCACC (((..(((....)))))) | -7.87 | 43.6
59 | GGTGTGCCGAAAGGCACC (((..(((....)))))) | -7.6 | 49.7
60 | GGTGTGGGAAACCGCACC ((((.((....)).)))) | -42.9 | 60.4
61 | GGTGTGGGAAACTACACC (((((.(....).))))) | -46.6 | 52.6
62 | GGTGTTCGAAAGAAAACC (((.(((....))).))) | -25.3 | 45.2
63 | GGTGTTCGAAAGAAGACC (((.(((....))).))) | -40.4 | 50.5
64 | GGTGTTCGAAAGAATACC (((.(((....))).))) | -45.6 | 53.6
65 | GGTGTTGAAAAACACC ((((((....)))))) | -37 | 57.9
66 | GGTGTTGGAAACAACGTC (..((((....))))..) | -26.5 | 47.2
67 | GGTGTTGGAAACAGTACC (((..((....))..))) | -18.7 | 31.7
68 | GGTGTTGGAAACGACATC (.(((.(....).))).) | -21.3 | 33.2
69 | GGTGTTGGAAACGATACC (((.(.(....).).))) | -14.2 | 33.2

Row | Sequence | folding enthalpy [1] [kcal/mol] | Tm [2] [°C]
70 | GGTTACACGAAAGTGACC (((..(((....)))))) | -16.6 | 35.5
71 | GGTTACCCGAAAGGGACC (((..(((....)))))) | -12.9 | 35.2
72 | GGTTACCGAAAGGTACC (((.(((....)))))) | -20.4 | 51
73 | GGTTACGAAAGTAAACC ((((((....))).))) | -24.2 | 48.8
74 | GGTTACGAAAGTAACC ((((((....)))))) | -34.7 | 67.5
75 | GGTTACGAAAGTACTACC ((((((....)))..))) | -23.2 | 28.4
76 | GGTTACGAAAGTAGAACC ((((((....)))..))) | -18.2 | 37.8
77 | GGTTACGAAAGTAGGACC ((((((....)))..))) | -11.5 | 32
78 | GGTTACGAAAGTATAACC ((((((....)))..))) | -20 | 37.2
79 | GGTTACGCGAAAGCGACC (((..(((....)))))) | -12.4 | 37.2
80 | GGTTACGGAAACGTAACC (((((((....))))))) | -43 | 65.4
81 | GGTTAGCCGAAAGGCACC (((..(((....)))))) | -13.5 | 41.2
82 | GGTTAGGGAAACCCAACC ((((.((....)).)))) | -28.6 | 41
83 | GGTTAGGGAAACCTAACC (((((((....))))))) | -46.4 | 58.3
84 | GGTTAGGGAAACCTAGTC (..((((....))))..) | -11.7 | 28.7
85 | GGTTAGGGAAACTTAACC (((((.(....).))))) | -25.1 | 37.6
86 | GGTTAGTCGAAAGACACC (((..(((....)))))) | -17.2 | 35.5
87 | GGTTATGAAAATAACC ((((((....)))))) | -31.8 | 50.9
88 | GGTTATGGAAACATAGCC ((.((((....)))).)) | -31.1 | 43.8
89 | GGTTCAACGAAAGTTACC (((..(((....)))))) | -14.4 | 27.8
90 | GGTTCCGAAAGGACCACC ((((((....)))..))) | -14 | 44.3
91 | GGTTCCGAAAGGAGACC ((((((....))).))) | -23.8 | 47.6
